In ChEMBL document CHEMBL3227986, “Design of species- or isozyme-specific enzyme inhibitors. 1. Effect of thymidine substituents on affinity for the thymidine site of hamster cytoplasmic thymidine kinase” (J Med Chem, 1979):

Assays:
[1] = biological target: T1, Thymidine kinase, cytosolic (Homo sapiens, UniProt P04183); experiment: Inhibition of human cytoplasmic thymidine kinase
T1 sequence (P04183 whole entry): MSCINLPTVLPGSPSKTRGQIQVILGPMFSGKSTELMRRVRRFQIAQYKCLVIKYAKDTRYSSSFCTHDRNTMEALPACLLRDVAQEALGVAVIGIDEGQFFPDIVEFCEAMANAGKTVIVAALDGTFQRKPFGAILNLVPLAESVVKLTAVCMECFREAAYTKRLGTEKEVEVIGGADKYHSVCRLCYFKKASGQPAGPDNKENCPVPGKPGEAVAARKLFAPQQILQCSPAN

[2] = biological target: T2, Thymidine kinase 2, mitochondrial (Homo sapiens, UniProt O00142); experiment: Inhibition of human mitochondrial thymidine kinase
T2 sequence (O00142 whole entry): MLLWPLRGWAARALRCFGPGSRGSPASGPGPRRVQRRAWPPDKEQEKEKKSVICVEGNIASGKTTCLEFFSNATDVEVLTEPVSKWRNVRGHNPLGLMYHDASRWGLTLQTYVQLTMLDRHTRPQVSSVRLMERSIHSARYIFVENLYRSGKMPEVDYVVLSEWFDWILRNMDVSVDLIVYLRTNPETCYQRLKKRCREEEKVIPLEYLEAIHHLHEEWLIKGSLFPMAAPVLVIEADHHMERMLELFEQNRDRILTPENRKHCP

[3] = biological target: T3, Thymidine kinase, cytosolic (Cricetulus griseus) (UniProt P09768); experiment: Inhibition of thymidine kinase in BHK21 (C13) cells using thymidine as substrate assessed as formation of TMP at 4 mM; type: cell-based; details: Mesocricetus auratus
T3 sequence (whole entry): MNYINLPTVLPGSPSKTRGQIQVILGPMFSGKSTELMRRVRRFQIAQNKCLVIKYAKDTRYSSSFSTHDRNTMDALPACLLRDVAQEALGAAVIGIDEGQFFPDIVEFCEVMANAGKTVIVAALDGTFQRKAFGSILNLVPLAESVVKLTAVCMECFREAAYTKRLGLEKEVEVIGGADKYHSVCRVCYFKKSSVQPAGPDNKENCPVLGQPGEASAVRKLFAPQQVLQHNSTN
Procedure, shortened: (§1)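 BHK21(C13) 100000g supernatant in Tris-HCl 0.05 M pH 8.0, ATP 5 mM, MgCl2 2.5 mM, [14C]thymidine 3.6 μM, 10 min at 37 °C. Reaction stopped by boiling; [14C]TMP bound to DEAE-cellulose disks and counted by liquid scintillation, corrected for unincubated blanks.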

[4] = biological target: T3, Thymidine kinase, cytosolic (Cricetulus griseus); experiment: Inhibition of thymidine kinase in BHK21 (C13) cells using thymidine as substrate assessed as formation of TMP at 2 mM; type: cell-based; details: Mesocricetus auratus; procedure, shortened: as §1
[5] = biological target: T3, Thymidine kinase, cytosolic (Cricetulus griseus); experiment: Activity at thymidine kinase in BHK21 (C13) cells at 350 uM after 30 mins relative to thymidine; type: cell-based; details: Mesocricetus auratus
Procedure, shortened: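 Radiolabeled thymidine or 2'-deoxyuridine derivatives tested as substrates: 40 μL BHK21(C13) 100000g supernatant, Tris-HCl 0.05 M pH 8.0, ATP 5 mM, MgCl2 2.5 mM, no thymidine, 30 min at 37 °C. Products separated by paper electrophoresis in 0.05 M triethylammonium bicarbonate pH 7.6; radioactivity counted in the TMP region.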

CCCc1cn([C@H]2C[C@H](O)[C@@H](CO)O2)c(=O)[nH]c1=O
Ki [1]: 20 µM | Ki [2]: 20 µM

CC(=O)Nc1cn([C@H]2C[C@H](O)[C@@H](CO)O2)c(=O)[nH]c1=O
inhibition [3]: 13% | inhibition [4]: 8% | Activity [5]: < 0.25%
